Source: PubChem
The list is not random: actives were taken first. Their share in the collection is about 4.6%.
OX1R antag-1 – antagonists of human orexin 1 receptor (OX1R); O43613; OX1R-expressing cells, FRET antagonist read-out; inhibition, % at 6.6 µM; 330,000 compounds, 1.8% hits; in the data active = inhibition mostly above about 38%, no sharp cut-off; inactive = mostly below about 40%;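 note: 0% = agonist challenge alone and 100% = reference antagonist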
TAAR1 ag – agonists of human TAAR1 | activation, % at 3 µM | 360,000 compounds, 0.99% hits | CHO RD-HGA16 TAAR1, Fluo-8 calcium fluorescence; vehicle wells 0%, saturating PEA agonist 100% | Q96RJ0;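 active = activation above the mean activation of all test compounds in the run plus 3 SD, cut at about 38% in these data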
Target sequence (Q96RJ0 whole entry, looked up): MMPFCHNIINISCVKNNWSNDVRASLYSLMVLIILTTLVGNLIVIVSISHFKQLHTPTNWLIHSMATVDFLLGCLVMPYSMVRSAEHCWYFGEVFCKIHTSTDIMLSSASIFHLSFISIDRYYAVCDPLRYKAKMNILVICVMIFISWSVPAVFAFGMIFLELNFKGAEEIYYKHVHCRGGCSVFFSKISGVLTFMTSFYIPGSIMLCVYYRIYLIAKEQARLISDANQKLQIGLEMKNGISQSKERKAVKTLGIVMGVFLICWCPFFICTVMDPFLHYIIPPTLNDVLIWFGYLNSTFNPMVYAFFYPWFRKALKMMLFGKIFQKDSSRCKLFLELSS
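test system = CHO RD-HGA16 cells carrying human TAAR1 plus Gα16 | schedule = 17-24 h seeding, 75 min 37 °C dye, 30 min RT | compound dosing = 3 µM single concentration | control set = DMSO and PEA EC100 | replicates = n 1 | signal = Fluo-8 fluorescence, 5 s baseline then 140 s kinetic read | measure = percent activation vs PEA EC100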
CHO parental Ca – counter-screen for OX1R antagonists: effect in parental CHO cells; inhibition, % at 5.6 µM; 330,000 compounds, 0.63% hits; parental CHO-K1, ATP-induced calcium, Fluo-8 fluorescence; AID 463079;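 active = inhibition above that plate's mean sample inhibition plus 3 SD, cut at about 26% in these data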;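 note: 0% = ATP-challenged DMSO wells and 100% = DMSO wells without ATP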
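Measured by: calcium-sensitive Fluo-8 fluorescence / Test system: CHO parental line / Controls: ATP-challenged DMSO wells low, unchallenged DMSO wells high / Measure: % inhibition / Compound: single nominal dose of 5.6 µM per compound / Replicates: single well per compound, no replicates / Reagent: ATP as calcium-mobilizing challenge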
GPR7 antag – blocks human GPR7 receptor signaling; 290,000 compounds, 1.1% hits; P48145; inhibition, % at 4.4 µM; GPR7-expressing cells, fluorescence antagonist assay; in the data active = inhibition above about 16%, passing the limit was not always enough;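 note: cells stimulated with the agonist NPW; 0% = agonist with vehicle and 100% = vehicle without agonist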
TAAR1 antag – human TAAR1 antagonism. AID 624466. Q96RJ0. 360,000 compounds, 1.5% hits. CHO RD-HGA16 TAAR1, Fluo-8 calcium fluorescence, antagonist. inhibition, % at 3 µM;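 active = inhibition above a per-plate cutoff, the mean inhibition of test compounds on that plate plus 3 SD, cut at about 49% in these data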;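 note: 0% = DMSO plus EC80 beta-PEA response and 100% = DMSO alone without agonist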
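System: CHO RD-HGA16 cells bearing hTAAR1. Reagent: EC80 β-phenethylamine stimulus. Schedule: seeding 17-24 h prior, 75-min 37 °C, 30-min RT dye loading. Signal: Fluo-8 intracellular calcium dye fluorescence, real-time kinetic reads. Read-out: % inhibition from peak post-agonist over basal fluorescence ratio. Benchmarks: vehicle wells and EC80 agonist wells. Replicates: n of 1.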
OX1R antag-2 – antagonists of human orexin 1 receptor. O43613. CHO/OX1R cells, Fluo-8 calcium fluorescence, orexin A. inhibition, % at 5 µM. 330,000 compounds, 0.43% hits. AID 434989;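 active = inhibition above its plate's threshold, mean inhibition of all tested compounds on the plate plus 3 SD, cut at about 37% in these data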;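 note: 0% = orexin A challenge wells and 100% = SB-334867-A antagonist wells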
The depositor's hits bear a star; x = no result shown.

SMILES	OX1R antag-1	TAAR1 ag	CHO parental Ca	GPR7 antag	TAAR1 antag	OX1R antag-2
COC(=O)c1cc(C(=O)N2CCN(c3cccc(Cl)c3)CC2)cc([N+](=O)[O-])c1	5	1	-15	19	9	-38
COc1ccccc1C(c1nnnn1Cc1ccccc1)N1CCN(C2CCCC2)CC1 (centres undefined)	11	6	-17	8	-3	-30
COC(=O)c1cc2c(ccn2-c2ccc(F)cc2)n1CC(C)C	27	44*	-34	15	-17	-52
CC(=O)Oc1ccc(Cl)cc1CN(C(C)=O)C1CCCCC1	x	0	x	x	-6	x
CCNS(=O)(=O)c1ccc(CCC(N)=O)cc1	8	7	-7	19*	-6	0
Nc1[nH]c(C(=O)c2ccc(Br)cc2)c(-c2ccc(Cl)cc2[N+](=O)[O-])c1C(=O)NCCc1c[nH]c2ccccc12	x	7	x	x	32	x
CCCCCCC12Cc3cc(OC)c(OC)cc3C(O1)C1=C(O2)C(C)(C)CCC1=O (centres undefined)	x	-2	x	x	-10	x
O=c1c2ccccc2c(C=Nc2cccc(S(=O)(=O)NCc3ccco3)c2)c(O)n1-c1ccc(Cl)cn1	66*	2	-7	-6	12	4
Cc1cccn2c(CNCCc3ccco3)c(C(=O)N3CCOCC3)nc12	x	43*	x	-3	18	x
Cc1ccc(Cl)cc1N1CCN(C(=O)C2CCN(S(=O)(=O)c3c(C)nn(C)c3C)CC2)CC1	12	36	35*	9	77*	25
CCCCC[C@H](C)N1C[C@@H](COCc2ccccc2)Oc2cc(N3CCC[C@H]3C(N)=O)ccc2S1(=O)=O	x	39*	x	x	-32	x
COC(=O)C1=C(C)N(CCc2ccc(OC)cc2)C(=O)C1	6	16	-19	17	52*	-18
CCc1ccc(OCC(=O)Nc2ccc(-c3cc4ccccc4oc3=O)c(OC)c2)cc1	28	1	40*	-7	15	10
CCOC(=O)N1CCN(C(=O)c2cn(-c3ccc(C)c(C)c3)c(=O)c3ccccc23)CC1	x	17	x	75*	-2	x
Cc1ccccc1NS(=O)(=O)c1ccc2c(c1)CCC(=O)N2	x	5	x	x	-17	x
COC(=O)c1ccc(COc2ccc(CNCc3ccc(Cl)cc3)cc2)cc1	-5	10	-6	-1	-9	-8
COC(=O)c1cc2c(c3c4cc(F)ccc4n(S(=O)(=O)c4cccc(C)c4)c13)C(=O)N(Cc1ccccc1OC)C2	x	0	x	x	-4	x
Cc1ccc(Cl)cc1NC(=O)OCCN(C)C(=O)Nc1cc(Cl)ccc1C	x	6	x	x	-14	x
CCc1cccc2c(C(=O)Cn3nnc(-c4ccc(OC)c(OC)c4)n3)c[nH]c12	45*	27	42*	-2	40	69*
O=C(NNC(=O)c1cc(-c2ccco2)nc2ccccc12)c1ccccc1	20	10	-17	-21	50*	3
CCN1C(=O)[C@H]2[C@@H](c3ccc(C)cc3)N3C(=O)N(c4ccccc4)C(=O)[C@@]3(Cc3ccc(Cl)cc3)[C@H]2C1=O	63*	x	-14	15	x	-44
O=C(/C=C/c1cccc(Cl)c1)NCCc1ccccc1	15	0	-10	-1	-27	-28
CCc1ccc(NC(=O)c2ccc(F)c(S(=O)(=O)N(CC)c3ccccc3)c2)cc1	25	6	34	-18	59*	0
CCCCCc1c(CC)ncn1CCc1ccccc1OC	x	48*	x	x	53*	x
O=C(CSc1n[nH]c(=O)[nH]c1=O)c1cccc([N+](=O)[O-])c1	48*	0	2	-11	5	-8
SMILES	OX1R antag-1	TAAR1 ag	CHO parental Ca	GPR7 antag	TAAR1 antag	OX1R antag-2
CC(=O)c1c(O)cc(O)c(C(C)=O)c1O	72*	x	57*	x	x	33
O=C(Nc1ccc(Cc2ccncc2)cc1)c1ccc(Cl)c([N+](=O)[O-])c1	128*	12	83*	-7	74*	77*
CC(C)N1CCC(C)(C(=O)Nc2cc(-c3ccccc3)nn2C)C1 (centres undefined)	x	0	x	x	9	x
c1ccc(COc2ccc(-c3cc4nc(NCCOc5ccccc5)ccn4n3)cc2)cc1	x	0	x	x	22	x
Nc1nc2c(s1)CCc1c-2cnn1-c1ccccc1	61*	x	-16	20	x	5
O=C(COC(=O)c1ccc2c(c1)S(=O)(=O)c1ccccc1C2=O)NC1CC1	51*	0	-15	-18	7	-21
Cc1cc(C(=O)COC(=O)c2ccc(O)cc2O)c(C)n1-c1ccc(OC(F)F)cc1	x	0	x	x	46	x
COc1cc(C(=S)N2CCOCC2)cc(OC)c1OC(=O)c1cccc(C)c1	66*	-1	-16	-11	-5	21
O=C(Nc1ccc(-c2nc3ccccc3o2)c(O)c1)c1cc(-n2cnnc2)ccc1Cl	17	10	32*	-5	29	11
COc1cccc(OC)c1C(=O)Nc1cc(Cl)ccc1N1CCOCC1	53*	13	-41	-9	-19	-6
CC(NC(=O)C1CC(=O)N(c2ccc3c(c2)OCCO3)C1)c1ccccc1 (centres undefined)	x	1	x	x	7	x
CCc1ccccc1NC(=O)CN(C)Cc1c(O)ccc2ccccc12	7	9	0	1	-10	-9
O=C(CCN1CCN(c2ccccc2)CC1)N/N=C/c1ccc([N+](=O)[O-])o1	71*	3	-12	-5	0	-9
Cc1ccccc1OCCn1c(C)nc2ccccc21	22	4	35*	4	32	38
CC(CCc1ccccc1)NC(=O)Cc1ccccc1 (centres undefined)	10	11	-11	-8	-1	-15
CCC(=O)NC(c1cc(Cl)c2ccccc2c1O)C1CC1 (centres undefined)	63*	5	-13	x	19	45
N#Cc1cc(Nc2c(N)nc[nH]c2=O)c([N+](=O)[O-])cc1C#N	48*	-1	2	-11	-1	3
COc1ccc(/C(O)=C2/C(=O)C(=O)N(CCN3CCOCC3)C2c2ccccn2)cc1 (centres undefined)	68*	0	-3	-2	3	-6
Cc1c(C(=O)NCc2ccc3c(c2)OCO3)sc(=O)n1Cc1ccc(-c2ccccc2)cc1	x	2	x	x	30	x
Cc1ccccc1S(=O)(=O)N1CCCc2nc(-c3ccc(Br)cc3)ccc21	x	0	x	x	-33	x
O=C(CCC(=O)c1ccc(F)cc1)Nc1cccc(Br)c1	-4	1	38*	20	9	6
CC(=O)N1CCN(S(=O)(=O)c2cccc(C(=O)NNC(=O)c3ccc(Br)cc3)c2)CC1	x	6	x	x	-22	x
